Measurements taken from ChEMBL document CHEMBL3259771, “Probing the aurone scaffold against Plasmodium falciparum: design, synthesis and antimalarial activity” (Eur J Med Chem, 2014).
Calls of active or inactive are those of the source. The rule behind the calls is not given here.

How the values were obtained:
Plasmodium falciparum [1] = experiment: Antiplasmodial activity against chloroquine-resistant ring stage Plasmodium falciparum W2 infected in human RBC after 48 hrs by flow cytometric analysis; assay type: functional, organism-based; details: W2, 48 h
Outline: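 Ring-stage W2 parasites at 1% in human erythrocytes, synchronized with 5% sorbitol. Incubated with compound 48 h at 37 °C in RPMI-1640 with 25 mM HEPES pH 7.4, 10% heat-inactivated human serum (or 0.5% Albumax/2% human serum) and hypoxanthine, under 3% O₂/5% CO₂/[…]. Cells fixed in 2% formaldehyde, stained in PBS with NH₄Cl, 0.1% Triton X-100 and 1 nM YOYO-1, then counted by flow cytometry.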

HEK-293T = experiment: Cytotoxicity against HEK293T cells after 48 hrs by MTT assay; assay type: cell-based; details: Homo sapiens
[2] = Selectivity index, ratio of EC50 for HEK293T cells to IC50 for chloroquine-resistant ring stage Plasmodium falciparum W2; assay type: functional, HEK-293T
Plasmodium falciparum [3] = experiment: Inhibition of Plasmodium falciparum falcipain-2 up to 50 uM
[4] = Water-lipid distribution coefficient, log D of the compound at pH 7.4; assay type: physicochemical
[5] = Water-lipid distribution coefficient, log D of the compound at pH 5.2; assay type: physicochemical
[6] = Vacuolar accumulation ratio of the compound; assay type: ADME
Outline: (§1)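 Calculated rather than measured. VAR: predicted trapping in acidic digestive vacuole from pH-dependent water/lipid distribution (log D). LAR: expected fraction concentrating in the vacuole's lipid component.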

[7] = Lipid accumulation ratio of the compound; assay type: physicochemical; outline: as §1
[8] = Inhibition of hemozoin-like crystal formation up to 1 mM after 5 days; assay type: functional
Outline: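 Hemozoin-like crystal stock suspension sonicated 3 min and diluted in fresh broth medium. Compounds in wells at 0–1000 final concentration after 0.22 filtration. Incubated at 37 °C, 5% CO₂, 5 days, then scored for presence or absence of crystal growth. Triplicate.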

SMILES | IC50 (Plasmodium falciparum [1]) [µM] | EC50 (HEK-293T) [µM] | Selectivity Index [2] | inhibition (Plasmodium falciparum [3]) | logD [4] | logD [5] | Ratio [6] | Ratio [7] | inhibition [8]
O=C1/C(=C/c2ccc(Oc3ccc(Cl)cc3)cc2)Oc2cc(O)ccc21 | 9.88 | 12 | >1 | inactive |  |  |  |  | 
O=C1/C(=C/c2ccc(-c3ccccc3)cc2)Oc2ccccc21 | > 10 | > 100 | >10 | inactive |  |  |  |  | 
O=C1/C(=C/c2cccc(-c3ccc(Cl)cc3)c2)Oc2ccccc21 | > 10 | > 100 | >10 | inactive |  |  |  |  | 
O=C1/C(=C/c2ccccc2)Oc2cc(O)ccc21 | > 10 | > 100 | >10 | inactive |  |  |  |  | 
O=C1/C(=C/c2ccc(Cl)cc2Cl)Oc2cc(O)ccc21 | > 10 | > 100 | >10 | inactive |  |  |  |  | 
O=C1/C(=C/c2ccc(-c3ccc(F)cc3)cc2)Oc2ccccc21 | > 10 | > 100 | >10 | inactive |  |  |  |  | 
O=C1/C(=C/c2ccc(Cc3ccccc3)cc2)Oc2ccccc21 | 7.34 | 87 | >12 | inactive |  |  |  |  | 
O=C1/C(=C/c2ccc(NCc3ccccc3)cc2)Oc2ccccc21 | 5 | > 100 | >20 | inactive |  |  |  |  | 
CN1CCN(Cc2c(O)ccc3c2O/C(=C\c2ccccc2)C3=O)CC1 | 4.01 | > 100 | >25 |  | 1.02 | -3.33 | 22589 | 10.6 | inactive
COc1cccc2c1O/C(=C\c1ccc(F)cc1F)C2=O | > 10 | > 100 | >10 | inactive |  |  |  |  | 
CCN(CC)Cc1c(O)ccc2c1O/C(=C\c1ccccc1)C2=O | 3.47 | > 100 | >29 |  | 1.79 | -0.4 | 156 | 62 | inactive
O=C1/C(=C/c2ccccc2)Oc2cc(-c3ccccc3)ccc21 | > 10 | > 100 | >10 | inactive |  |  |  |  | 
O=C1/C(=C/c2ccc(Oc3ccc(Cl)cc3)cc2)Oc2ccccc21 | > 10 | > 100 | >10 | inactive |  |  |  |  | 
O=C1/C(=C/c2cccc(-c3ccccc3)c2)Oc2ccccc21 | 5.21 | > 100 | >19 | inactive |  |  |  |  | 
O=C1/C(=C/c2ccc(F)cc2F)Oc2cc(O)ccc21 | > 10 | > 100 | >10 | inactive |  |  |  |  | 
O=C1/C(=C/c2ccc(Cl)cc2Cl)Oc2ccccc21 | > 10 | 68 | <6.8 | inactive |  |  |  |  | 
O=C1/C(=C/c2ccc(F)cc2F)Oc2ccccc21 | > 10 | > 100 | >10 | inactive |  |  |  |  | 
O=C1/C(=C/c2ccc(Nc3ccccc3)cc2)Oc2ccccc21 | 8.59 | > 100 | >12 | inactive |  |  |  |  | 
O=C1/C(=C/c2ccc(Br)cc2)Oc2ccccc21 | 3.21 | > 100 | >31 | inactive |  |  |  |  | 

SMILES | IC50 (Plasmodium falciparum [1]) [µM] | EC50 (HEK-293T) [µM] | Selectivity Index [2] | inhibition (Plasmodium falciparum [3]) | logD [4] | logD [5] | Ratio [6] | Ratio [7] | inhibition [8]
Cc1ccc(Oc2ccc(/C=C3\Oc4ccccc4C3=O)cc2)cc1 | > 10 | > 100 | >10 | inactive |  |  |  |  | 
O=Cc1ccc(-c2cccc(/C=C3\Oc4ccccc4C3=O)c2)cc1 | > 10 | > 100 | >10 | inactive |  |  |  |  | 
O=C1/C(=C/c2ccccc2)Oc2ccccc21 [(Z)-AURONE] | > 10 | > 100 | >10 | inactive |  |  |  |  | 
O=C1/C(=C/c2ccc(-c3cnc4ccccc4c3)cc2)Oc2ccccc21 | 6.59 | > 100 | >15 | inactive | 5.16 | 5.08 | 1.19 | 144366 | 
Cc1ccc(Oc2ccc(/C=C3\Oc4cc(O)ccc4C3=O)cc2)cc1 | 5.84 | 95 | >16 | inactive |  |  |  |  | 
COc1cccc2c1O/C(=C\c1ccccc1)C2=O | > 10 | > 100 | >10 | inactive |  |  |  |  | 
CN(C)c1ccc(/C=C2\Oc3ccccc3C2=O)cc1 | 7.99 | > 100 | >13 | inactive |  |  |  |  | 
COc1cc(/C=C2\Oc3c(OC)cccc3C2=O)cc(OC)c1OC | > 10 | > 100 | >10 | inactive |  |  |  |  | 
O=Cc1ccc(-c2ccc(/C=C3\Oc4ccccc4C3=O)cc2)cc1 | > 10 | > 100 | >10 | inactive |  |  |  |  | 
COc1cc(/C=C2\Oc3ccccc3C2=O)cc(OC)c1OC | > 10 | > 100 | >10 | inactive |  |  |  |  | 
O=C1/C(=C/c2cccc(-c3ccc(F)cc3)c2)Oc2ccccc21 | 4.41 | > 100 | >23 | inactive |  |  |  |  | 
O=C1/C(=C/c2ccccc2)Oc2cc(-c3ccc(F)cc3)ccc21 | > 10 | > 100 | >10 | inactive |  |  |  |  | 
O=C1/C(=C/c2ccccc2Br)Oc2ccccc21 | > 10 | > 100 | >10 | inactive |  |  |  |  | 
O=C1/C(=C/c2ccccc2)Oc2c1ccc(O)c2CN1CCCCC1 | 1.18 | > 100 | >85 |  | 2.04 | -0.15 | 155 | 110 | inactive
COc1cc(/C=C2\Oc3cc(O)ccc3C2=O)cc(OC)c1OC | > 10 | > 100 | >10 | inactive |  |  |  |  | 
O=C1/C(=C/c2cccc(Br)c2)Oc2ccccc21 | 4.7 | > 100 | >21 | inactive |  |  |  |  | 
O=C1/C(=C/c2cccc(Cc3ccccc3)c2)Oc2ccccc21 | 2.31 | 71 | >31 | inactive |  |  |  |  | 
CN(C)c1ccc(/C=C2\Oc3cc(O)ccc3C2=O)cc1 | > 10 | > 100 | >10 | inactive |  |  |  |  | 
O=C1/C(=C/c2ccc(-c3ccc(Cl)cc3)cc2)Oc2ccccc21 | > 10 | > 100 | >10 | inactive |  |  |  |  | 
